Data published in ChEMBL document CHEMBL4350958, “Rational Design of Short Peptide Variants by Using Kunitzin-RE, an Amphibian-Derived Bioactivity Peptide, for Acquired Potent Broad-Spectrum Antimicrobial and Improved Therapeutic Potential of Commensalism Coinfection of Pathogens” (J Med Chem, 2019).

Columns and labels:
[1] = Cytotoxicity against mouse RAW264.7 cells assessed as cell viability at 2 to 64 uM measured after 18 to 24 hrs by MTT assay relative to control; type: cell-based; details: RAW264.7 cells, read-out: Activity
Outline: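 MTT assay: RAW264.7 cells seeded at 1.0–2.0×10^4 per well and exposed to peptide (2–64 µM) for 18–24 h at 37 °C in 5% CO2. MTT (0.5 mg/mL) added for 4 h, formazan dissolved in DMSO, read at 570 nm. At least three independent experiments with triplicate wells.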

[2] = system: Escherichia coli; experiment: Antibacterial activity against Escherichia coli K99 measured after 24 hrs; type: functional; details: K99, 24 h
Outline: (§1)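 Broth microdilution adapted from NCCLS. Mid-log bacteria were diluted in MHB to a final (0.5–1) × 10^5 CFU mL−1. Peptides were serially diluted in 0.2% BSA and mixed with an equal volume of cells. After 24 h at 37 °C, MIC was read at A492 as the lowest concentration inhibiting 95% of growth. At least three independent experiments, each with three technical replicates.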

[3] = system: Escherichia coli; experiment: Antibacterial activity against Escherichia coli 078 measured after 24 hrs; type: functional; details: Escherichia coli, 078, 24 h; outline: as §1
[4] = system: Salmonella typhimurium; experiment: Antibacterial activity against Salmonella typhimurium C7731 measured after 24 hrs; type: functional, Salmonella enterica subsp. enterica serovar Typhimurium; details: Salmonella enterica, C7731, 24 h; outline: as §1
[5] = system: Staphylococcus aureus; experiment: Antibacterial activity against Staphylococcus aureus ATCC 25923 measured after 24 hrs; type: functional; details: ATCC 25923, 24 h
Outline: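 Broth microdilution modified from NCCLS. Mid-log bacteria at (0.5–1) × 10^5 CFU mL−1 in MHB, mixed with peptides serially diluted in 0.2% BSA. Incubated 24 h at 37 °C, read at A492. MIC taken as lowest concentration giving 95% growth inhibition. At least three independent experiments, each with three technical replicates.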

[6] = system: Escherichia coli; experiment: Bactericidal activity against Escherichia coli UB1005 incubated for 24 hrs followed by replating on agar plate and measured after overnight incubation; type: functional; details: UB1005, 24 h, read-out: MBC>99.9
Outline: (§2)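 Mid-log bacteria diluted in MHB to (0.5–1) × 10^5 CFU/mL and mixed 1:1 with peptide serially diluted in 0.2% BSA. After 24 h at 37 °C, 50 μL of each mixture was plated on agar and incubated overnight. MBC taken as the lowest concentration killing >99.9% of cells. At least three independent experiments, each with three technical replicates.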

[7] = Bactericidal activity against Salmonella pullorum ATCC 7913 incubated for 24 hrs followed by replating on agar plate and measured after overnight incubation; type: functional, Salmonella enterica subsp. enterica serovar Pullorum; details: Salmonella enterica, ATCC 7913, 24 h; read-out: MBC>99.9; outline: as §2
[8] = system: Pseudomonas aeruginosa; experiment: Bactericidal activity against Pseudomonas aeruginosa ATCC 27853 incubated for 24 hrs followed by replating on agar plate and measured after overnight incubation; type: functional; details: ATCC 27853, 24 h, read-out: MBC>99.9; outline: as §2
[9] = system: Staphylococcus aureus; experiment: Bactericidal activity against methicillin-resistant Staphylococcus aureus ATCC 43300 incubated for 24 hrs followed by replating on agar plate and measured after overnight incubation; type: functional; details: ATCC 43300, 24 h, read-out: MBC>99.9
Outline: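 After the 24 h, 37 °C MHB microdilution MIC assay, 50 μL from each well was plated on agar and incubated overnight. MBC taken as lowest peptide concentration killing >99.9% of cells. At least three independent experiments, each with three technical replicates.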

[10] = system: Candida tropicalis; experiment: Fungicidal activity against Candida tropicalis cgmcc2.1975 incubated for 48 hrs followed by replating on YM agar plate and measured after 48 hrs; type: functional
Outline: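 Yeast diluted in MOPS-buffered RPMI 1640 to (0.5–1) × 10^3 CFU/mL (CLSI M27-A2, modified) and mixed 1:1 with peptide serially diluted in 0.2% BSA. After 48 h at 28 °C, 50 μL per well was plated on YM agar and incubated 48 h at 28 °C. MFC taken as the lowest concentration killing ≥99.9% of cells. Three or more independent experiments, triplicate wells.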

[11] = system: Escherichia coli; experiment: Antibacterial activity against Escherichia coli ATCC 25922 measured after 18 to 24 hrs in presence of KCl; type: functional
[12] = system: Escherichia coli; experiment: Antibacterial activity against Escherichia coli ATCC 25922 measured after 18 to 24 hrs in presence of CaCl2; type: functional
[13] = system: Staphylococcus aureus; experiment: Antibacterial activity against Staphylococcus aureus ATCC 29213 measured after 18 to 24 hrs in presence of KCl; type: functional
[14] = system: Staphylococcus aureus; experiment: Antibacterial activity against Staphylococcus aureus ATCC 29213 measured after 18 to 24 hrs in presence of MgCl2; type: functional
[15] = system: Staphylococcus aureus; experiment: Antibacterial activity against Staphylococcus aureus ATCC 29213 measured after 18 to 24 hrs in presence of ZnCl2; type: functional
Outline: (§3)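 MIC broth microdilution (MHB, 0.2% BSA peptide diluent, A492, 95% inhibition) run in the presence of physiological salts at final concentrations of 6 μM NH4Cl or 8 μM ZnCl2. Three independent assays, each with three technical replicates.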

[16] = system: Staphylococcus aureus; experiment: Antibacterial activity against Staphylococcus aureus ATCC 29213 measured after 18 to 24 hrs in presence of NH4Cl; type: functional; outline: as §3
[17] = system: Candida albicans; experiment: Antifungal activity against Candida albicans cgmcc2.2086 measured after 48 hrs in presence of NaCl by broth microdilution method; type: functional; details: cgmcc2.2086, 48 h
[18] = system: Candida albicans; experiment: Antifungal activity against Candida albicans cgmcc2.2086 measured after 48 hrs in presence of MgCl by broth microdilution method; type: functional; details: cgmcc2.2086, 48 h
[19] = system: Candida albicans; experiment: Antifungal activity against Candida albicans cgmcc2.2086 measured after 48 hrs in presence of ZnCl by broth microdilution method; type: functional; details: cgmcc2.2086, 48 h
[20] = system: Candida albicans; experiment: Antifungal activity against Candida albicans cgmcc2.2086 measured after 48 hrs in presence of FeCl by broth microdilution method; type: functional; details: cgmcc2.2086, 48 h
[21] = Therapeutic index, ratio of MHC10 for hemolytic activity in human RBC to MIC95 against Staphylococcus epidermidis ATCC 12228; type: toxicity; details: human red blood cells (erythrocytes), read-out: TI
Outline: (§4)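 Therapeutic index = MHC divided by MIC. MHC is the lowest concentration giving >10% lysis of human RBC (1 h, 37 °C, 1-128 µM, A576). MIC is 95% growth inhibition by broth microdilution: bacteria in MHB 24 h at 37 °C; Candida in MOPS-buffered RPMI 1640 at (0.5–1) × 10^3 CFU mL−1, 48 h at 28 °C.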

[22] = Therapeutic index, ratio of MHC10 for hemolytic activity in human RBC to MIC95 against Staphylococcus aureus ATCC 25923; type: toxicity; details: human red blood cells (erythrocytes), read-out: TI; outline: as §4
[23] = Therapeutic index, ratio of MHC10 for hemolytic activity in human RBC to MIC95 against Staphylococcus aureus ATCC 29213; type: toxicity; details: human red blood cells (erythrocytes), read-out: TI; outline: as §4
[24] = Therapeutic index, ratio of MHC10 for hemolytic activity in human RBC to MIC95 against Candida tropicalis cgmcc2.1975; type: toxicity; details: human red blood cells (erythrocytes), read-out: TI; outline: as §4
[25] = Conformational stability in pH 7.4 sodium phosphate buffer assessed as absorption spectra at minimum dichroic band at 35 uM by CD spectra analysis; type: physicochemical; details: pH 7.4, 35 µM
Outline: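 CD spectra from 190 to 250 nm of peptide at 35 μM in 10 mM PBS, 30 mM SDS micelles or 50% TFE, recorded in a 1.0-mm quartz cell. Ellipticity was converted to mean residue ellipticity. Three independent scans, each averaged over more than 3 runs.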

H-AARIILRWRFR-NH2
viability at up to 64 µM [1]: 90 to 100%
MIC95 [2]: 2 µM
MIC95 [3]: 2 µM
MIC95 [4]: 4 µM
MIC95 [5]: 2 µM
MBC [6]: 4 µM
MBC [7]: 4 µM
MBC [8]: 4 µM
MBC [9]: 1 µM
MFC<=99.9 [10]: 4 µM
MIC95 [11]: 2 µM
MIC95 [12]: 4 µM
MIC95 [13]: 1 µM
MIC95 [14]: 2 µM
MIC95 [15]: 1 µM
MIC95 [16]: 2 µM
MIC95 [17]: 16 µM
MIC95 [18]: 16 µM
MIC95 [19]: 8 µM
MIC95 [20]: 8 µM
selectivity ratio [21]: 215
selectivity ratio [22]: 215
selectivity ratio [23]: 215
selectivity ratio [24]: 50.8
Wavelength of minimum CD band [25]: 200 nm

H-AARIILRYRFR-NH2
viability at up to 64 µM [1]: 90 to 100%
MIC95 [2]: 4 µM
MIC95 [3]: 4 µM
MIC95 [4]: 4 µM
MIC95 [5]: 8 µM
MBC [6]: 8 µM
MBC [7]: 8 µM
MBC [8]: 64 µM
MBC [9]: 8 µM
MFC<=99.9 [10]: 32 µM
MIC95 [11]: 32 µM
MIC95 [12]: > 128 µM
MIC95 [13]: 8 µM
MIC95 [14]: 8 µM
MIC95 [15]: 2 µM
MIC95 [16]: 4 µM
MIC95 [17]: 128 µM
MIC95 [18]: 64 µM
MIC95 [19]: 64 µM
MIC95 [20]: 64 µM
selectivity ratio [21]: 64
selectivity ratio [22]: 64
selectivity ratio [23]: 64
selectivity ratio [24]: 8
Wavelength of minimum CD band [25]: 200 nm

H-AARRILRWIFR-NH2
viability at up to 64 µM [1]: 90 to 100%
MIC95 [2]: 4 µM
MIC95 [3]: 4 µM
MIC95 [4]: 4 µM
MIC95 [5]: 8 µM
MBC [6]: 4 µM
MBC [7]: 8 µM
MBC [8]: 16 µM
MBC [9]: 8 µM
MFC<=99.9 [10]: 4 µM
MIC95 [11]: 8 µM
MIC95 [12]: 16 µM
MIC95 [13]: 4 µM
MIC95 [14]: 8 µM
MIC95 [15]: 4 µM
MIC95 [16]: 8 µM
MIC95 [17]: 32 µM
MIC95 [18]: 16 µM
MIC95 [19]: 8 µM
MIC95 [20]: 8 µM
selectivity ratio [21]: 45.2
selectivity ratio [22]: 45.2
selectivity ratio [23]: 45.2
selectivity ratio [24]: 40.3
Wavelength of minimum CD band [25]: 200 nm
